Laboratory results as given in ChEMBL document CHEMBL5154773, “Development of Sulfamoylated 4-(1-Phenyl-1H-1,2,3-triazol-4-yl)phenol Derivatives as Potent Steroid Sulfatase Inhibitors for Efficient Treatment of Breast Cancer” (J Med Chem, 2022).
Activity calls are given as the source filed them. The calls are words filed in the database; no cut-off is given here.

Columns and labels:
[1] = Toxicity in BALB/c mouse assessed as macroscopic changes in kidneys at 10 to 50 mg/kg, po for 5 days a week for 2 weeks; type: organism-based; conditions: in vivo, 336 h, dose 10-50 mg/kg
Outline: (§1)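 Female BALB/c mice, three per dose, received oral doses of 10 mg/kg/day, 5 days a week for 2 weeks. Later mice received 20 or 50 mg/kg. Body weight and general health, including feces, were followed. After cervical dislocation, liver, kidney and spleen were weighed, and liver, kidneys, intestines and spleen were assessed macroscopically.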

[2] = Toxicity in BALB/c mouse allografted with mouse 67NR cells assessed as increase in monocyte count at 50 mg/kg, po for 5 days a week; type: organism-based; conditions: in vivo, 168 h, time 1 weeks
[3] = Toxicity in BALB/c mouse allografted with mouse 67NR cells assessed as enlarged liver at 50 mg/kg, po for 5 days a week; type: organism-based; conditions: in vivo, 168 h, time 1 weeks
[4] = Toxicity in BALB/c mouse assessed as macroscopic changes in liver at 10 to 50 mg/kg, po for 5 days a week for 2 weeks; type: organism-based; conditions: in vivo, 336 h, dose 10-50 mg/kg; outline: as §1
[5] = Toxicity in BALB/c mouse allografted with mouse 67NR cells assessed as effect on hemoglobin levels at 50 mg/kg, po for 5 days a week; type: organism-based; conditions: in vivo, 168 h, time 1 weeks
[6] = Toxicity in BALB/c mouse assessed as maximum tolerated dose administered orally for 5 days a week; conditions: in vivo, route po, time 1 weeks
Outline: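 Female Balb/c mice, three per dose, were dosed per os, starting at 10 mg/kg/day and then at 20 and 50 mg/kg, 5 days a week for 2 weeks. Body weight and general health were followed. At autopsy, liver, kidney and spleen were weighed and examined macroscopically.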

[7] = Toxicity in BALB/c mouse assessed as weight change of spleen at 10 to 50 mg/kg, po for 5 days a week for 2 weeks; type: organism-based; conditions: in vivo, 336 h, dose 10-50 mg/kg; outline: as §1
[8] = Toxicity in BALB/c mouse assessed as weight change of kidney at 10 to 50 mg/kg, po for 5 days a week for 2 weeks; type: organism-based; conditions: in vivo, 336 h, dose 10-50 mg/kg; outline: as §1
[9] = Toxicity in BALB/c mouse allografted with mouse 67NR cells assessed as increase in granulocyte count at 50 mg/kg, po for 5 days a week; type: organism-based; conditions: in vivo, 168 h, time 1 weeks
[10] = (§2) In vivo inhibition of STS in BALB/c mouse allografted with mouse 67NR cells assessed as residual enzyme activity in tumor lysates using [3H]E1S as substrate at 50 mg/kg, po for 5 days a week followed by incubation of tumor lysates with [3H]E1S for 3 hrs by radioisotope enzymatic assay (reference value: 100%); type: functional, Neoplasm; conditions: time 1 weeks
[11] = Toxicity in BALB/c mouse allografted with mouse 67NR cells assessed as effect on hematocrit levels at 50 mg/kg, po for 5 days a week; type: organism-based; conditions: in vivo, 168 h, time 1 weeks
[12] = system: Mus musculus; experiment: In vivo inhibition of STS in BALB/c mouse allografted with mouse 67NR cells assessed as reduction in estradiol level in plasma at 50 mg/kg, po administered 5 days a week by ELISA; type: functional, organism-based; conditions: time 1.0 weeks
[13] = Toxicity in BALB/c mouse assessed as change in feces consistency at 50 mg/kg, po for 5 days a week for 2 weeks; type: organism-based; conditions: in vivo, 336 h; outline: as §1
[14] = Toxicity in BALB/c mouse assessed as toxic effects at 10 to 50 mg/kg, po for 5 days a week for 2 weeks; type: organism-based; conditions: in vivo, 336 h, dose 10-50 mg/kg; outline: as §1
[15] = as §2, with “in liver” for “in tumor”; type: functional; conditions: time 1 weeks
[16] = Toxicity in BALB/c mouse allografted with mouse 67NR cells assessed as increase in blood urea levels at 50 mg/kg, po for 5 days a week; type: organism-based; conditions: in vivo, 168 h, time 1 weeks
[17] = Toxicity in BALB/c mouse allografted with mouse 67NR cells assessed as decrease in spleen weight at 50 mg/kg, po for 5 days a week; type: organism-based; conditions: in vivo, 168 h, time 1 weeks
[18] = Toxicity in BALB/c mouse assessed as macroscopic changes in spleen at 10 to 50 mg/kg, po for 5 days a week for 2 weeks; type: organism-based; conditions: in vivo, 336 h, dose 10-50 mg/kg; outline: as §1
[19] = Toxicity in BALB/c mouse assessed as body weight loss at 10 to 50 mg/kg, po for 5 days a week for 2 weeks; type: organism-based; conditions: in vivo, 336 h, dose 10-50 mg/kg; outline: as §1
[20] = Toxicity in BALB/c mouse allografted with mouse 67NR cells assessed as effect on erythrocyte count at 50 mg/kg, po for 5 days a week; type: organism-based; conditions: in vivo, 168 h, time 1 weeks
[21] = Toxicity in BALB/c mouse assessed as weight change of liver at 10 to 50 mg/kg, po for 5 days a week for 2 weeks; type: organism-based; conditions: in vivo, 336 h, dose 10-50 mg/kg; outline: as §1
[22] = Toxicity in BALB/c mouse allografted with mouse 67NR cells assessed as decrease in lymphocyte count at 50 mg/kg, po for 5 days a week; type: organism-based; conditions: in vivo, 168 h, time 1 weeks
[23] = Toxicity in BALB/c mouse assessed as macroscopic changes in intestines at 10 to 50 mg/kg, po for 5 days a week for 2 weeks; type: organism-based; conditions: in vivo, 336 h, dose 10-50 mg/kg; outline: as §1
[24] = target: T1, Steryl-sulfatase (Homo sapiens) (UniProt P08842); experiment: Inhibition of STS in human MCF7 cells assessed as residual enzyme activity using [3H]E1S as substrate at 100 nM incubated for 20 hrs by radioisotope cellular assay relative to control; type: cell-based
T1 sequence (whole entry): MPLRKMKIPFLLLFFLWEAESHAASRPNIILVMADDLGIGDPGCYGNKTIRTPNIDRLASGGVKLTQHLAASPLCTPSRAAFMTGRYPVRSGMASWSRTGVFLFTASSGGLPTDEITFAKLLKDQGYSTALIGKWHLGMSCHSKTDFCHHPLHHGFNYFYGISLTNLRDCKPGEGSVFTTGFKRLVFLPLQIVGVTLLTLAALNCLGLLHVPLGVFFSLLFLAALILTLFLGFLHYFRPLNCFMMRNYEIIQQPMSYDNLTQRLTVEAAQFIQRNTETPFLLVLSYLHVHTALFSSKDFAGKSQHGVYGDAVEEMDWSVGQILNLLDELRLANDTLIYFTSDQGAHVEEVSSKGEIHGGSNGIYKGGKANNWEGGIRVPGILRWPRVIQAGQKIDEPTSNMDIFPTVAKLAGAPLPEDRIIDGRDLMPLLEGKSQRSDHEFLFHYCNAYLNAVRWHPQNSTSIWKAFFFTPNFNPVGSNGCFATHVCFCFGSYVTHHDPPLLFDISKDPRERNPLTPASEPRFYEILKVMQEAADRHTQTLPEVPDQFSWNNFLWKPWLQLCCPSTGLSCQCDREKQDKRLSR
Outline: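 MCF-7 cells were grown in DMEM with 10% FBS to 80% confluence, then seeded at 1 × 10⁵ cells/well. Cells were incubated 20 h at 37 °C, 5% CO₂, in serum-free medium with [³H]E1S (3 nM, 4 × 10⁴ Bq), with or without inhibitor at 100, 10 or 1 nM. The hydrolysis product in the collected medium was extracted into toluene and counted by scintillation. Run in triplicate.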

[25] = Toxicity in BALB/c mouse allografted with mouse 67NR cells assessed as body weight loss at 50 mg/kg, po for 5 days a week and measured 3 times a week relative to control; type: organism-based; conditions: in vivo, 168 h, time 1 weeks
[26] = Toxicity in BALB/c mouse allografted with mouse 67NR cells assessed as increase in alanine aminotransferase levels in plasma at 50 mg/kg, po for 5 days a week; type: organism-based; conditions: in vivo, 168 h, time 1 weeks
[27] = target: T2, Steryl-sulfatase (Homo sapiens, UniProt P08842); experiment: Inhibition of human placental STS using [3H]E1S as substrate incubated for 3 hrs by radioisotope enzymatic assay; type: tissue-based, Placenta
T2 sequence (P08842 whole entry): T1 sequence (whole entry)
Outline: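 Purified placental STS, 5 U (1 U hydrolyses 100 μM NPS in 1 h at 37 °C), incubated with [3H]E1S (3 nM, 4 × 10⁴ Bq) and inhibitor in 20 mM Tris-HCl pH 7.4 for 3 h at 37 °C. The hydrolysis product was extracted into toluene and counted. Results are expressed as residual STS activity (%) from triplicate runs.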

[28] = Toxicity in BALB/c mouse allografted with mouse 67NR cells assessed as increase in aspartate aminotransferase levels in plasma at 50 mg/kg, po for 5 days a week; type: organism-based; conditions: in vivo, 168 h, time 1 weeks
[29] = Antitumor activity against mouse 67NR cells allografted in BALB/c mouse assessed as tumor growth inhibition at 50 mg/kg, po for 5 days a week and measured 3 times a week relative to control; type: functional; conditions: 168 h, time 1 weeks, read-out: TGI
Outline: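 Female BALB/c mice, 7–8 weeks old, received 1.5 × 10⁵ 67NR cells in 0.05 mL Hanks fluid into the mammary fat pad. At about 50 mm³ average tumor volume, mice were randomized to six groups of nine. Dosing was 50 mg/kg b.w. orally, 5 days a week, for 17 days of observation. Tumor volume was measured three times weekly. TGI was calculated from tumor volume versus the control group, using one-way ANOVA with Dunnett test.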

SMILES	Activity [1]	Activity [2]	Activity [3]	Activity [4]	Activity [5]	MTD at 168 h [6] [mg/kg]	Activity [7]	Activity [8]	Activity [9]	Activity [10] [%]	Activity [11]	inhibition [12]	Activity [13]	Activity [14]	Activity [15] [%]	Activity [16]	Activity [17]	Activity [18]	Activity [19]	Activity [20]	further results
NS(=O)(=O)Oc1ccc(-c2cn(-c3cccc(Cl)c3)nn2)cc1	Non-Toxic	Toxic	Non-Toxic	Non-Toxic	Non-Toxic	50	Non-Toxic	Non-Toxic	Toxic	5.8	Non-Toxic	Active	Toxic	Non-Toxic	12.1	Toxic	Toxic	Non-Toxic	Non-Toxic	Non-Toxic	Activity [21]: Non-Toxic; Activity [22]: Toxic; Activity [23]: Non-Toxic
NS(=O)(=O)Oc1ccc(-c2cn(-c3ccc(F)cc3C(F)(F)F)nn2)cc1	–	–	–	–	–	–	–	–	–	–	–	–	–	–	–	–	–	–	–	–	Activity [24]: 2.4%
NS(=O)(=O)Oc1ccc(-c2cn(-c3cccc(C(F)(F)F)c3)nn2)cc1	–	–	–	–	–	–	–	–	–	–	–	–	–	–	–	–	–	–	–	–	Activity [24]: 1.3%
NS(=O)(=O)Oc1ccc(-c2cn(-c3cc(F)cc(F)c3)nn2)cc1	Non-Toxic	Toxic	Toxic	Non-Toxic	Non-Toxic	50	Non-Toxic	Non-Toxic	Toxic	1.3	Non-Toxic	Active	Toxic	Non-Toxic	10.1	Toxic	Toxic	Non-Toxic	Non-Toxic	Non-Toxic	Activity [25]: 4.5%; Activity [26]: Toxic; IC50 [27]: 36.8 nM; Activity [21]: Non-Toxic; Activity [22]: Toxic; Activity [28]: Toxic; Activity [23]: Non-Toxic
NS(=O)(=O)Oc1ccc(-c2cn(-c3cccc(F)c3)nn2)cc1	Non-Toxic	Toxic	Toxic	Non-Toxic	Non-Toxic	50	Non-Toxic	Non-Toxic	Toxic	5.2	Non-Toxic	Active	Toxic	Non-Toxic	13.6	Toxic	Toxic	Non-Toxic	Non-Toxic	Non-Toxic	Activity [25]: 4.5%; Activity [26]: Toxic; Activity [21]: Non-Toxic; Activity [22]: Toxic; Activity [23]: Non-Toxic
NS(=O)(=O)Oc1ccc(-c2cn(-c3cc(Cl)cc(Cl)c3)nn2)cc1	Non-Toxic	Toxic	Toxic	Non-Toxic	Non-Toxic	50	Non-Toxic	Non-Toxic	Toxic	5.1	Non-Toxic	Active	Toxic	Non-Toxic	14.5	Toxic	Toxic	Non-Toxic	Non-Toxic	Non-Toxic	inhibition in vivo at 50 mg/kg [29]: 51%; Activity [21]: Non-Toxic; Activity [22]: Toxic; Activity [23]: Non-Toxic
NS(=O)(=O)Oc1ccc(-c2cn(-c3ccc(C(F)(F)F)cc3)nn2)cc1	–	–	–	–	–	–	–	–	–	–	–	–	–	–	–	–	–	–	–	–	Activity [24]: 2.9%
